# “And” between values parts separate entries of the source, which are not always exact repeats. Equal entries are not always repeated.
# How the values were obtained:
# Type in all cases: in vivo, human
# [1] = system: tumor epichaperome formations (epichaperome/HSP90); experiment: 124I-PU-H71 PET/CT tumor imaging in cancer patients
# Procedure, shortened: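 Adults with solid malignancy or lymphoma received 201±12 MBq tracer IV over 1-2 min, no contrast, with SSKI thyroid blockade. PET-CT was done at 3-4 and 20-24 h post-injection, with 45-60 min emission and OSEM reconstruction (decay, attenuation, scatter corrected). The highest-SUV tumor per patient gave SUVpeak (mean voxel SUV in the 1-cm3 sphere of highest uptake, mass-normalized). Tumor:bloodpool and tumor:muscle ratios were compared at 4 vs 24 h by Wilcoxon signed-rank.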
# [2] = Whole blood and plasma radioassay of tracer clearance
# Procedure, shortened: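 Tracer was injected IV over 1-2 min and blood drawn through a separate peripheral line at 10, 20 and 30 min and 1-2 or 3-4 h, plus 20-24 h in a subset (n=7). Whole blood and/or plasma were radioassayed by well counter. α and β half-lives came from biexponential fits, summarized as geometric mean. Plasma exposure was expressed as %ID·g·h/mL from 10 min to 4 h.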
# [3] = Plasma radioHPLC analysis of tracer metabolism; details: for Relative amount in plasma supernatant, GM: % of total activity of identified radioHPLC peaks
# [4] = PET/CT tracer biodistribution in normal organs
# Procedure, shortened: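 Patients received 201±12 MBq tracer IV, with SSKI taken ≥2 h before and daily for two weeks. PET-CT ran skull vertex to proximal thighs at 3-4 and 20-24 h post-injection, with CT for attenuation correction and anatomic localization. Mean SUV was measured in normal organs, including aortic blood pool, humerus, axial skeleton and brain, at 4 and 24 h (n=30).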
# [5] = PET-derived urinary and biliary tracer excretion
# Procedure, shortened: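 Serial PET, with bisacodyl 15 mg orally on three nights post-injection: at each time-point, 3D VOIs measured total activity in the urinary bladder and in the hepatobiliary tree plus bowel. Tracer lost by voiding or defecation was tracked from whole-FOV activity on decay-corrected serial scans, normalized to total activity on the initial scan immediately post-injection.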
# [6] = Clinical safety monitoring incl. serum TSH; details: microdose tracer 201±12 MBq, <25 μg IV, n=30 patients
# Procedure, shortened: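 Microdose tracer was given IV after seven drops SSKI orally ≥2 h pre-injection, repeated daily for two weeks. Serum TSH was measured <1 week pre-injection as baseline and again 6-12 months post-injection. Toxicity signs and symptoms were checked at each imaging time-point, and patients reported adverse symptoms over the following 30 days.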
# [7] = 4 hours post-injection, across patient population
# [8] = one table row per patient, PET 4 h post-injection
# [9] = one table row per patient, PET 24 h post-injection
# [10] = patients, IV bolus, geometric mean
structure (smiles),measurement,setting,value
CC(C)NCCCn1c(Sc2cc3c(cc2I)OCO3)nc2c(N)ncnc21 [^124I-PU-H71],"Tumor:bloodpool ratio of radiotracer concentrations, average/SD",[1]; [7],3.2± 3.0
same,"Tumor:bloodpool ratio of radiotracer concentrations, maximum",[1]; [7],up to 14.4
same,Tumor:bloodpool SUV ratio,"[1]; 24 h, person, stage IV pancreatic cancer (Fig. 1)",19.8
same,"Tumor:bloodpool ratio of radiotracer concentrations, average/SD","[1]; 24 hours post-injection, across patient population",3.9 ± 4.4
same,24-hour tumor SUV average/SD,[1]; between patients,0.9 ± 0.8
same,24-hour tumor SUV coefficient of variation,[1]; between patients,88.9%
same,24-hour tumor SUV range,[1]; between patients,0.1-3.8
same,Patients in whom PU-H71-avid tumors were detected,"[1]; n=26 evaluable patients, PET at 24 h",58%
same,T:B 4 h (tumor:blood pool SUVpeak ratio),[1]; [8],1.8 and 3.1 and 14.4 and 6.1 and 1.5 and 1.2 and 2.2 and 2.7 and 0.9 and 5.0 and 2.5 and 4.2 and 1.6 and 1.3 and 2.9 and 2.1 and 9.6 and 1.7 and 3.6
same,T:M 4 h (tumor:muscle SUV ratio),[1]; [8],1.8 and 6.0 and 22.0 and 5.1 and 2.1 and 1.2 and 2.8 and 1.9 and 2.4 and 5.3 and 2.0 and 1.0 and 5.4 and 4.0 and 3.3 and 5.2 and 3.0 and 3.8 and 1.5 and 7.7 and 2.7 and 4.9
same,Tumor SUV 4 h (SUVpeak),[1]; [8],1.1 and 1.6 and 11.0 and 2.5 and 0.64 and 0.8 and 0.7 and 0.9 and 3.4 and 1.7 and 3.2 and 2.1 and 1.3 and 1.8 and 2.7 and 1.5 and 2.2 and 1.2
same,T:B 24 h (tumor:blood pool SUVpeak ratio),[1]; [9],1.0 and 5.6 and 13.1 and 1.7 and 4.0 and 0.6 and 3.0 and 1.2 and 3.2 and 0.9 and 5.1 and 2.4 and 19.8 and 0.7 and 1.8 and 1.3 and 3.6 and 5.9 and 2.3 and 7.8 and 4.8
same,T:M 24 h (tumor:muscle SUV ratio),[1]; [9],1.6 and 11.2 and 20.0 and 8.0 and 6.7 and 1.2 and 6.0 and 2.3 and 1.5 and 6.4 and 1.0 and 1.1 and 8.8 and 2.1 and 6.2 and 2.5 and 4.6 ^****** and 1.4 and 3.3 and 5.6 and 5.2 and 17.5 and 1.3 and 5.1
same,Tumor SUV 24 h (SUVpeak),[1]; [9],0.3 and 0.6 and 3.8 and 0.8 and 0.4 and 0.1 and 0.2 and 1.0 and 0.7 and 1.8 and 1.1 and 1.6 and 0.5 and 1.3 and 0.9 and 2.1 and 1.5
same,Decrease of tumor SUV between 4 to 24 hours,[1]; overall,1.0±1.4 SUV units
same,"Decrease of tumor SUV between 4 to 24 hours, range",[1]; overall,−25.0 to +87.5%
same,"Decrease of tumor SUV between 4 to 24 hours, mean ± SD","[1]; overall, p=0.00002",50.7 ± 27.0%
same,Increase of tumor:bloodpool SUV ratio between 3 and 24 h,"[1]; person, stage IV pancreatic cancer (Fig. 1)",371%
same,Median increase in tumor:bloodpool SUV ratio from 4 to 24 hours,[1]; population,4.8%
same,Median increase in tumor:muscle SUV ratio from 4 to 24 hours,[1]; population,20.9%
same,Range of change in tumor:bloodpool SUV ratio from 4 to 24 hours,[1]; population,−72.1 to +371.4%
same,Range of change in tumor:muscle SUV ratio from 4 to 24 hours,[1]; population,−63.2 to +257.1%
same,Average increase in tumor:muscle SUV ratio from 4 to 24 hours,"[1]; population, p=0.02",52.0 ± 87.3%
same,Average increase in tumor:bloodpool SUV ratio from 4 to 24 hours,"[1]; population, p=0.9",25.7 ± 99.9%
same,Plasma AUC coefficient of variation,[2]; between patients,36.6%
same,Plasma radiotracer exposure,[2]; from 10 minutes to 4 hours post-injection,1.7±0.6 % ID•g•h/mL
same,"Blood t1/2 α, GM",[2]; [10],7.9 min
same,"Blood t1/2 β, GM",[2]; [10],6.103 h
same,"Plasma t1/2 α, GM",[2]; [10],7.0 min
same,"Plasma t1/2 β, GM",[2]; [10],4.402 h
same,"Relative amount in plasma supernatant, GM",[3]; 10 min after tracer injection,69.2%
same,"Relative amount in plasma supernatant, GM",[3]; 20 min after tracer injection,51.7%
same,"Relative amount in plasma supernatant, GM",[3]; 30 min after tracer injection,44.9%
same,"Relative amount in plasma supernatant, GM",[3]; 1h after tracer injection,32.3%
same,"Relative amount in plasma supernatant, GM",[3]; 4h after tracer injection,22.7%
same,Time by which radiotracer became predominantly radiometabolites,"[3]; plasma, p.i.",≤ 1 h
same,Brain uptake,[4]; PET,scant
same,24-hour bloodpool SUV,"[4]; average/SD, 24 hours post-injection",0.2 ±0.1
same,Urinary excretion of tracer,[5],29.5 ±10.9 %ID
same,Hepatobiliary excretion of tracer,[5]; bisacodyl given,45.4 ±15.8 %ID
same,Adverse effects,[6],no adverse effects
same,Adverse effects,[6]; listed as PUH71 tracer,No signs or symptoms of adverse effects
